Data reported in ChEMBL document CHEMBL2203075, “Terpecurcumins A-I from the rhizomes of Curcuma longa: absolute configuration and cytotoxic activity” (J Nat Prod, 2012).

Legend:
Type in all cases: functional, cell-based
MDA-MB-231 = assay: Cytotoxicity against human MDA-MB-231 cells after 72 hrs by crystal violet staining based microplate reader analysis; details: MDA-MB-231, 72 h
Procedure, shortened: (§1)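 ATCC HepG2 and MDA-MB-231 cells grown in DMEM with 10% FBS and no antibiotics. Medium was changed at 50–60% confluence (24–48 h post-plating), then cells were exposed for 72 h. Fixation used 1% glutaraldehyde in PBS for 15 min, followed by 0.02% aqueous crystal violet for 30 min. After a PBS wash and 70% EtOH solubilization, absorbance was read at 570 nm (ref 405 nm). IC50 derived; Taxol was the positive control.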

A549 = assay: Cytotoxicity against human A549 cells after 72 hrs by crystal violet staining based microplate reader analysis; details: A549, 72 h
Procedure, shortened: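 At 50–60% confluence (24–48 h after plating), medium was refreshed before a 72 h treatment. Cells were fixed in 1% glutaraldehyde/PBS for 15 min and stained with 0.02% crystal violet for 30 min. After a PBS wash, dye was solubilized in 70% EtOH and read at A570 (ref 405 nm). IC50 reported; Taxol was the positive control.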

HepG2 = assay: Cytotoxicity against human HepG2 cells after 72 hrs by crystal violet staining based microplate reader analysis; details: HepG2, 72 h; procedure, shortened: as §1

Row | SMILES | IC50 (MDA-MB-231) | IC50 (A549) | IC50 (HepG2)
1 | COc1cc(/C=C/C(=O)/C=C(O)/C=C/c2ccc(O[C@]3(C)C=C[C@@H]([C@@H](C)CC(=O)C=C(C)C)C[C@@H]3O)c(OC)c2)ccc1O [TERPECURCUMIN F] | 19.4 µM | 15.2 µM | 15.7 µM
2 | COc1cc(/C=C/C(=O)/C=C(O)/C=C/c2ccc(O[C@H]3C[C@H]([C@@H](C)CC(=O)C=C(C)C)C=C[C@@]3(C)O)c(OC)c2)ccc1O [TERPECURCUMIN D] | 15.9 µM | 14.3 µM | 18.3 µM
3 | COc1cc(/C=C/C(=O)/C=C(O)/C=C/c2cc(OC)c(O)c([C@H]3C=C(C)[C@@H](O)C[C@@H]3[C@@H](C)CCC=C(C)C)c2)ccc1O [TERPECURCUMIN H] | 43.7 µM | 84.3 µM | 54.6 µM
4 | COc1cc(/C=C/C(=O)/C=C(O)/C=C/c2ccc(O[C@]3(C)C=C[C@@H]([C@@H](C)CC(=O)C=C(C)C)C[C@@H]3O)cc2)ccc1O [TERPECURCUMIN G] | 15.9 µM | 14.5 µM | 17.1 µM
5 | COc1cc(/C=C/C(O)=C/C(=O)/C=C/c2ccc(O)cc2)ccc1O [DEMETHOXYCURCUMIN] | 44.3 µM | 38.1 µM | 58.1 µM
6 | COc1cc(/C=C/C(=O)/C=C(O)/C=C/c2ccc(O[C@]3(C)C=C[C@@H]([C@@H](C)CCC=C(C)C)C[C@@H]3O)c(OC)c2)ccc1O [TERPECURCUMIN E] | 84.1 µM | 41.4 µM | 35.9 µM
7 | COc1cc(/C=C/C(=O)/C=C(O)/C=C/c2ccc(O[C@H]3C=C(C)[C@@H](O)C[C@@H]3[C@@H](C)CC(=O)C=C(C)C)c(OC)c2)ccc1O [BISABOLOCURCUMIN ETHER] | 10.6 µM | 16.1 µM | 15.4 µM
8 | COc1cc(/C=C/C(=O)CC(=O)/C=C/c2ccc(O)c(OC)c2)ccc1O [CURCUMIN] | 37.8 µM | 49.2 µM | 31.3 µM
9 | COc1cc(/C=C/C(O)=C/C(=O)/C=C/c2ccc(O)cc2)ccc1O[C@H]1C=C(C)[C@@H](O)C[C@@H]1[C@@H](C)CC(=O)C=C(C)C [DEMETHOXYBISABOLOCURCUMIN ETHER] | 10.3 µM | 16.6 µM | 13 µM
10 | CC(C)=CC(=O)C[C@H](C)[C@H]1C[C@H](O)C(C)=C[C@@H]1Oc1ccc(/C=C/C(O)=C/C(=O)/C=C/c2ccc(O)cc2)cc1 [DIDEMETHOXYBISABOLOCURCUMIN ETHER] | 30.8 µM | 27.4 µM | 22.7 µM
11 | COc1cc(/C=C/C(=O)/C=C(O)/C=C/c2cc(OC)c(O)c([C@H]3C=C(C)CC[C@@H]3[C@@H](C)CC(=O)C=C(C)C)c2)ccc1O [TERPECURCUMIN I] | 69.5 µM | 41.1 µM | 50.3 µM
12 | CC(=O)O[C@H]1C(=O)[C@@]2(C)[C@H]([C@H](OC(=O)c3ccccc3)[C@]3(O)C[C@H](OC(=O)[C@H](O)[C@@H](NC(=O)c4ccccc4)c4ccccc4)C(C)=C1C3(C)C)[C@]1(OC(C)=O)CO[C@@H]1C[C@@H]2O [PACLITAXEL] | 0.052 µM | 0.056 µM | 0.054 µM
13 | O=C(/C=C/c1ccc(O)cc1)CC(=O)/C=C/c1ccc(O)cc1 [BISDEMETHOXYCURCUMIN] | 38.5 µM | 38.1 µM | 62.9 µM
14 | COc1cc(/C=C/C(=O)/C=C(O)/C=C/c2ccc(O[C@H]3C[C@H]([C@@H](C)CCC=C(C)C)[C@@H](O)C=C3C)c(OC)c2)ccc1O [TERPECURCUMIN B] | 74.9 µM | 61.9 µM | 64.1 µM
15 | COc1cc(/C=C/C(=O)/C=C(O)/C=C/c2ccc(O[C@H]3C=C(C)[C@@H](O)C[C@@H]3[C@@H](C)CCC=C(C)C)c(OC)c2)ccc1O [TERPECURCUMIN A] | 27.3 µM | 30.6 µM | 25 µM
16 | COc1cc(/C=C/C(=O)/C=C(O)/C=C/c2ccc(O[C@H]3C[C@H]([C@@H](C)CCC=C(C)C)C=C[C@@]3(C)O)c(OC)c2)ccc1O [TERPECURCUMIN C] | 24.6 µM | 35 µM | 29.5 µM
